Laboratory results published in ChEMBL document CHEMBL4311975, “Exploration of the antibiotic potentiating activity of indolglyoxylpolyamines” (Eur J Med Chem, 2019).
Converted amounts (≈) assume the structure as drawn.

Columns and labels:
[1] = system: Staphylococcus aureus; experiment: Antibacterial activity against Staphylococcus aureus ATCC 25923 assessed as growth inhibition incubated for 18 hrs by broth dilution method; assay type: functional; details: ATCC 25923, 18 h
In short: (§1)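 Broth microdilution following CA-SFM recommendations. Inoculum was 10^5 CFU in Mueller-Hinton broth with two-fold serial drug dilutions. Plates were incubated 18 h at 37 °C. MIC was the lowest concentration giving complete inhibition of visible growth. Values are means, n = 3.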

[2] = system: Klebsiella pneumoniae; experiment: Antibacterial activity against Klebsiella pneumoniae ATCC 700603 assessed as growth inhibition incubated for 18 hrs by resazurin dye based assay; assay type: functional; details: Klebsiella pneumoniae, 700603, 18 h
In short: (§2)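 Overnight cultures were diluted 40-fold in MHB and grown 1.5–2 h at 37 °C to mid-log phase. Cells were added at 5×10^5 CFU/mL final to two-fold compound dilutions (0.008–32 μg/mL final), in duplicate, for 18 h at 37 °C. Resazurin (0.001% final) was added for 2 h and MIC read by eye. Means, n = 2.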

[3] = system: Escherichia coli; experiment: Antibacterial activity against Escherichia coli ATCC 25922 assessed as growth inhibition incubated for 18 hrs by broth dilution method; assay type: functional; details: ATCC 25922, 18 h; in short: as §1
[4] = Cytotoxicity against human HEK293 cells measured after 20 hrs by resazurin dye based fluorescence assay; assay type: cell-based
In short: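 HEK293 cells, 5,000/well in DMEM with 10% FBS, were exposed to compound for 20 h at 37 °C, 5% CO2. Resazurin (100 μM final) was added for 3 h, then fluorescence read at ex 560/em 590. Signal was normalised to tamoxifen (74 μg/mL, 0%) and untreated growth (100%), and CC50 came from dose-response fitting. Top dose 32 μg/mL. Means, n = 2.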

[5] = Hemolytic activity against Sprague-Dawley rat RBC assessed as release of hemoglobin at 50 uM incubated for 1 hr relative to control; assay type: ADME, cell-based, Erythrocyte; details: red blood cells (erythrocytes), read-out: Activity
In short: (§3)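 Fresh Sprague-Dawley rat erythrocytes were washed in saline and resuspended at 2% v/v. Cells were incubated with compound in DMSO/PBS for 1 h at 37 °C, then centrifuged at 200 g, and supernatant absorbance read at 540 nm. Results were normalised to DMSO/PBS (0%) and 0.1% Triton X-100 (100%). Single-point testing used 50 μM; HC50 came from 10-point curves. Means of three experiments.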

[6] = system: Acinetobacter baumannii; experiment: Antibacterial activity against Acinetobacter baumannii ATCC 19606 assessed as growth inhibition incubated for 18 hrs by resazurin dye based assay; assay type: functional; details: ATCC 19606 = CIP 70.34 = JCM 6841, 18 h; in short: as §2
[7] = system: Cryptococcus neoformans; experiment: Antifungal activity against Cryptococcus neoformans ATCC 208821 assessed as growth inhibition incubated for 36 hrs by resazurin dye based assay; assay type: functional; details: ATCC 208821, 36 h
In short: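 Cryptococcus was grown 3 days on YPD agar at 30 °C, suspended, and diluted in YNB broth to 2.5×10^3 CFU/mL. Cells were exposed to 0.008–32 μg/mL compound (final), in duplicate, for 36 h at 35 °C without shaking. Resazurin (0.006% final) was added for a further 3 h. MIC was read from absorbance at OD570–600. Means, n = 2.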

[8] = system: Candida albicans; experiment: Antifungal activity against Candida albicans ATCC 90028 assessed as growth inhibition incubated for 36 hrs by resazurin dye based assay; assay type: functional; details: ATCC 90028, 36 h
In short: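 Yeast was grown 3 days on YPD agar at 30 °C. Colonies were suspended and diluted in YNB broth to 2.5×10^3 CFU/mL, then added to two-fold compound dilutions (0.008–32 μg/mL final), in duplicate. Plates stood 36 h at 35 °C without shaking. Means, n = 2.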

[9] = Hemolytic activity against Sprague-Dawley rat RBC assessed as release of hemoglobin incubated for 1 hr; assay type: ADME, cell-based, Erythrocyte; details: red blood cells (erythrocytes); in short: as §3
[10] = system: L6; experiment: Cytotoxicity against rat L6 cells measured after 72 hrs by alamar blue assay; assay type: cell-based; details: L6, 72 h
In short: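 Rat L6 myoblasts, 4×10^4/well in RPMI 1640 with L-glutamine and 10% FBS, received seven 3-fold dilutions (90 to 0.123 μg/mL) for 72 h. Alamar Blue was added for 2 h and fluorescence read at ex 536/em 588 nm. Podophyllotoxin served as reference. Means, n = 2.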

[11] = system: Pseudomonas aeruginosa; experiment: Antibacterial activity against Pseudomonas aeruginosa ATCC 27853 assessed as growth inhibition incubated for 18 hrs by broth dilution method; assay type: functional; details: ATCC 27853, 18 h; in short: as §1
[12] = system: Pseudomonas aeruginosa; experiment: Potentiation of doxycycline-induced antibacterial activity against Pseudomonas aeruginosa ATCC 27853 assessed as concentration required to restore 2 ug/ml doxycycline activity measured after 18 hrs; assay type: functional
In short: (§4)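 Inoculum was 5×10^5 CFU in MHB with two-fold serial dilutions of adjuvant plus fixed doxycycline at 2 μg/mL. […] Repeated independently in triplicate.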

[13] = system: Klebsiella pneumoniae; experiment: Potentiation of doxycycline-induced antibacterial activity against Klebsiella pneumoniae ATCC 13443 assessed as concentration required to restore 2 ug/ml doxycycline activity measured after 18 hrs; assay type: functional; in short: as §4
[14] = system: Escherichia coli; experiment: Potentiation of nalidixic acid-induced antibacterial activity against Escherichia coli ATCC 25922 assessed as concentration required to restore 2 ug/ml nalidixic acid activity measured after 18 hrs; assay type: functional
[15] = system: Escherichia coli; experiment: Potentiation of erythromycin-induced antibacterial activity against Escherichia coli ATCC 25922 assessed as concentration required to restore 2 ug/ml erythromycin activity measured after 18 hrs; assay type: functional
[16] = system: Acinetobacter baumannii; experiment: Potentiation of nalidixic acid-induced antibacterial activity against Acinetobacter baumannii AYE assessed as concentration required to restore 2 ug/ml nalidixic acid activity measured after 18 hrs; assay type: functional
[17] = system: Acinetobacter baumannii; experiment: Potentiation of chloramphenicol-induced antibacterial activity against Acinetobacter baumannii AYE assessed as concentration required to restore 2 ug/ml chloramphenicol activity measured after 18 hrs; assay type: functional
[18] = system: Klebsiella pneumoniae; experiment: Potentiation of nalidixic acid-induced antibacterial activity against Klebsiella pneumoniae ATCC 13443 assessed as concentration required to restore 2 ug/ml nalidixic acid activity measured after 18 hrs; assay type: functional
[19] = system: Acinetobacter baumannii; experiment: Potentiation of doxycycline-induced antibacterial activity against Acinetobacter baumannii AYE assessed as concentration required to restore 2 ug/ml doxycycline activity measured after 18 hrs; assay type: functional; in short: as §4
[20] = system: Pseudomonas aeruginosa; experiment: Potentiation of nalidixic acid-induced antibacterial activity against Pseudomonas aeruginosa ATCC 27853 assessed as concentration required to restore 2 ug/ml nalidixic acid activity measured after 18 hrs; assay type: functional
[21] = system: Escherichia coli; experiment: Potentiation of doxycycline-induced antibacterial activity against Escherichia coli ATCC 25922 assessed as concentration required to restore 2 ug/ml doxycycline activity measured after 18 hrs; assay type: functional; in short: as §4
[22] = system: Escherichia coli; experiment: Potentiation of chloramphenicol-induced antibacterial activity against Escherichia coli ATCC 25922 assessed as concentration required to restore 2 ug/ml chloramphenicol activity measured after 18 hrs; assay type: functional
[23] = system: Pseudomonas aeruginosa; experiment: Potentiation of chloramphenicol-induced antibacterial activity against Pseudomonas aeruginosa ATCC 27853 assessed as concentration required to restore 2 ug/ml chloramphenicol activity measured after 18 hrs; assay type: functional
[24] = system: Acinetobacter baumannii; experiment: Potentiation of erythromycin-induced antibacterial activity against Acinetobacter baumannii AYE assessed as concentration required to restore 2 ug/ml erythromycin activity measured after 18 hrs; assay type: functional
[25] = system: Klebsiella pneumoniae; experiment: Potentiation of chloramphenicol-induced antibacterial activity against Klebsiella pneumoniae ATCC 13443 assessed as concentration required to restore 2 ug/ml chloramphenicol activity measured after 18 hrs; assay type: functional
[26] = system: Klebsiella pneumoniae; experiment: Potentiation of erythromycin-induced antibacterial activity against Klebsiella pneumoniae ATCC 13443 assessed as concentration required to restore 2 ug/ml erythromycin activity measured after 18 hrs; assay type: functional
[27] = system: Pseudomonas aeruginosa; experiment: Potentiation of erythromycin-induced antibacterial activity against Pseudomonas aeruginosa ATCC 27853 assessed as concentration required to restore 2 ug/ml erythromycin activity measured after 18 hrs; assay type: functional
[28] = system: Pseudomonas aeruginosa; experiment: Induction of membrane depolarization in Pseudomonas aeruginosa measured after 15 mins by DiSC3(5) dye based spectrofluorometric method; assay type: functional, organism-based
In short: (§5)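 Bacteria were grown 24 h in MHB at 37 °C, washed in 250 mM sucrose with 5 mM MgSO4, and loaded with 3 μM DiSC3(5) for 1 h at 37 °C. Unbound dye was washed away before compound was added at varied concentrations. Fluorescence was recorded after 15 min on a spectrofluorometer, with pure 3 μM dye as the maximum. CTAB (0.01%) served as positive control.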

[29] = system: Staphylococcus aureus; experiment: Disruption of membrane integrity in Staphylococcus aureus assessed as increase in extracellular ATP level by luciferin-luciferase reagent based luminescence assay; assay type: functional, organism-based
In short: (§6)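 Growing bacteria (P. aeruginosa PAO1 or S. aureus) in MHB at 37 °C were mixed 9:1 with compound, at 4× MIC, and vortexed for 1 s. Luciferin-luciferase reagent was added immediately and luminescence read for 5 s. ATP was quantified by internal standard addition. Squalamine served as positive control.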

[30] = system: Staphylococcus intermedius; experiment: Antibacterial activity against Staphylococcus intermedius 1051997 assessed as growth inhibition incubated for 18 hrs by broth dilution method; assay type: functional; details: Staphylococcus intermedius, 1051997, 18 h; in short: as §1
[31] = system: Staphylococcus aureus; experiment: Induction of membrane depolarization in Staphylococcus aureus measured after 15 mins by DiSC3(5) dye based spectrofluorometric method; assay type: functional, organism-based; in short: as §5
[32] = system: Klebsiella aerogenes; experiment: Disruption of membrane integrity in Enterobacter aerogenes EA289 assessed as increase in beta-lactamase hydrolysis by using chromogenic nitrocefin as substrate by spectrophotometry analysis; assay type: functional
In short: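 E. aerogenes EA289 was grown in MHB at 37 °C to OD600 0.5, washed in 20 mM potassium phosphate (pH 7.2) with 1 mM MgCl2, and readjusted to OD600 0.5. Cells were exposed to compound at 3.9–250 μM final with nitrocefin at 50 μg/mL final, at room temperature. Hydrolysis was followed as the absorbance rise at 490 nm.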

[33] = system: Pseudomonas aeruginosa; experiment: Disruption of membrane integrity in Pseudomonas aeruginosa PAO1 assessed as increase in extracellular ATP level by luciferin-luciferase reagent based luminescence assay; assay type: functional, organism-based; in short: as §6

| SMILES | MIC [1] [µM] | MIC [2] [µM] | MIC [3] [µM] | CC50 at 20 h [4] [µM] | hemolysis at 1 h, 50 µM [5] [%] | MIC [6] [µM] | MIC [7] [µM] | MIC [8] [µM] | IC50 [10] [µM] | MIC [11] [µM] | Activity [12] [µM] | Activity [13] [µM] | Activity [14] [µM] | Activity [16] [µM] | Activity [18] [µM] | Activity [19] [µM] | Activity [20] [µM] | Activity [21] [µM] | Activity [23] [µM] | Activity [27] [µM] | other results |
| --- | --- | --- | --- | --- | --- | --- | --- | --- | --- | --- | --- | --- | --- | --- | --- | --- | --- | --- | --- | --- | --- |
| O=C(NCCCNCCCCNCCCNC(=O)C(=O)c1c[nH]c2cc(Br)c(Br)cc12)C(=O)c1c[nH]c2cc(Br)c(Br)cc12.O=C(O)C(F)(F)F.O=C(O)C(F)(F)F | 25 | > 29.4 | 50 | 1.62 | 88.7 | > 29.4 | 3.65 | > 29.4 | 6.03 | 100 | 25 |  |  |  |  |  |  |  |  |  | HC50 at 1 h [9]: 17 µM |
| COc1cccc2c(C(=O)C(=O)NCCCNCCCCNCCCNC(=O)C(=O)c3c[nH]c4c(OC)cccc34)c[nH]c12 | 15 (≈ 9.07 µg/mL) | > 38.4 | > 200 | 27.1 | 0 | > 38.4 | > 38.4 | 38.4 (≈ 23.2 µg/mL) | 62 | > 200 | 3.75 to 7.5 | >200 | >200 | >200 | >200 | 15 | 60 | 3.75 | 30 | 100 | Activity [15]: >200 µM; Activity [17]: >200 µM; Activity [22]: >200 µM; Activity [24]: >200 µM; Activity [25]: >200 µM; Activity [26]: >200 µM |
| O=C(NCCCNCCCCNCCCNC(=O)C(=O)c1c[nH]c2ccc(Br)cc12)C(=O)c1c[nH]c2ccc(Br)cc12.O=C(O)C(F)(F)F.O=C(O)C(F)(F)F | 3.12 | 34.4 | 25 | 14.1 | 34.7 | > 34.4 | 2.2 | > 34.4 | 19.8 | 50 | 3.125 to 6.25 | 13.4 | 100 | 100 | 12.5 | 6.72 | >200 | 1.68 | 26.9 | >200 | Activity [28]: Dose-dependent effect; Activity [29]: Dose-dependent effect; MIC [30]: 3.12 µM; Activity [31]: Dose-dependent effect; Activity [32]: Dose-dependent effect; Activity [33]: Dose-dependent effect |
| O=C(NCCCNCCCCNCCCNC(=O)C(=O)c1c[nH]c2c(F)cccc12)C(=O)c1c[nH]c2c(F)cccc12.O=C(O)C(F)(F)F.O=C(O)C(F)(F)F | 25 | > 39.6 | 200 | 18.7 | 8.4 | > 39.6 | 4.9 | > 39.6 | 38.7 | 200 | 3.125 |  |  |  |  |  |  |  |  |  | Activity [28]: Dose-dependent effect; Activity [29]: Dose-dependent effect; MIC [30]: > 200 µM; Activity [31]: Dose-dependent effect; Activity [32]: Dose-dependent effect; Activity [33]: Dose-dependent effect |
